Results reported in ChEMBL document CHEMBL1122896, “Comparative computer graphics and solution studies of the DNA interaction of substituted anthraquinones based on doxorubicin and mitoxantrone” (1985).

Legend:
[1] = test system: Mus musculus; test: In vivo antileukemic activity against P-388 cells in mice and the treated /control value was determined at schedule Q01Dx01 at a dose of 128 mg/kg; assay type: functional
In short: (§1)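 Mice bearing P-388 leukaemia received the hydrochloride salts as a single dose on day 3 after inoculation (Q01D×01). Activity is expressed as treated/control (T/C).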

[2] = test system: Mus musculus; test: In vivo antileukemic activity against P-388 cells in mice and the treated /control value was determined at schedule Q01Dx01 at a dose of 1 mg/kg; assay type: functional; in short: as §1
[3] = test system: Mus musculus; test: In vivo antileukemic activity against P-388 cells in mice and the treated /control value was determined at schedule Q01Dx01 at a dose of 4 mg/kg; assay type: functional; in short: as §1
[4] = test system: Mus musculus; test: In vivo antileukemic activity against P-388 cells in mice and the treated /control value was determined at schedule Q01Dx01 at a dose of 2 mg/kg; assay type: functional; in short: as §1
[5] = test system: Mus musculus; test: In vivo antileukemic activity against P-388 cells in mice and the treated /control value was determined at schedule Q01Dx01 at a dose of 32 mg/kg; assay type: functional; in short: as §1
[6] = test system: Nucleic Acid; test: Compound was evaluated for DNA binding affinity; assay type: nucleic-acid assay; details: Bos taurus
In short: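 Drug solution (5 × 10^-5 M, 3 mL; three samples) was titrated with sequential aliquots of 2.5 × 10^-3 M DNA. Absorbance was read at the unbound-drug λmax after equilibration, against a buffer blank. Free and bound drug were derived from the fractional decrease in extinction. Affinity K and site number n were taken from a Scatchard plot.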

[7] = test system: Mus musculus; test: In vivo antileukemic activity against P-388 cells in mice and the treated /control value was determined at schedule Q01Dx01 at a dose of 64 mg/kg; assay type: functional; in short: as §1
[8] = test system: HeLa; test: Antiproliferative effect against HeLa cell lines at a concentration of 1 uM; assay type: functional, Homo sapiens
[9] = test system: HEp-2; test: Antiproliferative effect against Hep2 cell lines at a concentration of 1 uM; assay type: functional, Homo sapiens
[10] = test system: Nucleic Acid; test: Concentration to give comigration of ccc PM-2 DNA with nicked PM-2 DNA under electrophoresis was evaluated.; assay type: nucleic-acid assay; details: unidentified phage
In short: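 Agarose tube gels (1%, pH 7.4 Tris-Cl/EDTA/NaCl/acetate buffer) contained drug at final 0.00–1.00 µg/mL. PM-2 ccc-DNA was loaded with drug at a 5:1 DNA phosphate:drug ratio and run at 45 V, 20–25 °C, for 3–4 h. Gels were stained with ethidium. The critical concentration is where ccc-DNA comigrates with nicked PM-2 DNA.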

[11] = test system: Mus musculus; test: In vivo antileukemic activity against P-388 cells in mice and the treated /control value was determined at schedule Q01Dx01 at a dose of 8 mg/kg; assay type: functional; in short: as §1
[12] = test system: Mus musculus; test: In vivo antileukemic activity against P-388 cells in mice and the treated /control value was determined at schedule Q01Dx01 at a dose of 16 mg/kg; assay type: functional; in short: as §1
[13] = test system: HEp-2; test: Antiproliferative effect against Hep2 cell lines at a concentration of 10.0 uM; assay type: functional, Homo sapiens
[14] = test system: HeLa; test: Antiproliferative effect against HeLa cell lines at a concentration of 10.0 uM; assay type: functional, Homo sapiens
[15] = test system: Mus musculus; test: In vivo antileukemic activity against P-388 cells in mice and the treated /control value was determined at schedule Q04Dx03 at a dose of 4 mg/kg
[16] = test system: Mus musculus; test: In vivo antileukemic activity against P-388 cells in mice and the treated /control value was determined at schedule Q04Dx03 at a dose of 8 mg/kg
[17] = test system: Mus musculus; test: In vivo antileukemic activity against P-388 cells in mice and the treated /control value was determined at schedule Q04Dx03 at a dose of 16 mg/kg

For `CCN(CC)CCNc1ccc(NCCN(CC)CC)c2c1C(=O)c1ccccc1C2=O`, the T/C [1] was 111, the T/C [2] was 117 and the T/C [3] was 100. For the same molecule, the T/C [4] was 95, the T/C [5] was 103 and the Affinity constant [6] was 3.17e+06 M⁻¹. The T/C [7] was 97, the “No. of untreated cells” value [8] was 98% and the “No. of untreated cells” value [9] was 88%. For the same molecule, the Critical concentration [10] was 0.16 µg/mL, the T/C [11] was 107 and the T/C [12] was 112.
`CCN(CC)CCNc1cccc2c1C(=O)c1ccccc1C2=O` showed a T/C [2] of 105, a T/C [3] of 100 and a T/C [4] of 98. The “No. of untreated cells” value [13] was 92%, the Affinity constant [6] was 1.48e+06 M⁻¹ and the Critical concentration [10] was 0.8 µg/mL. For the same molecule, the “No. of untreated cells” value [14] was 96%, the T/C [11] was 100 and the T/C [12] was 95.
With `COc1cccc2c1C(=O)c1c(O)c3c(c(O)c1C2=O)C[C@@](O)(C(=O)CO)C[C@@H]3O[C@H]1C[C@H](N)[C@H](O)[C@H](C)O1` [DOXORUBICIN] the “No. of untreated cells” value [8] was 52% and the “No. of untreated cells” value [9] was 56%.
With `CCN(CC)CCNc1cccc2c1C(=O)c1c(NCCN(CC)CC)cccc1C2=O` the T/C [3] was 105, the T/C [4] was 104 and the “No. of untreated cells” value [13] was 84%. The Affinity constant [6] was 1.71e+06 M⁻¹, the T/C [15] was 91 and the Critical concentration [10] was 0.4 µg/mL. The “No. of untreated cells” value [14] was 64%, the T/C [16] was 98 and the T/C [11] was 107. It also gave a T/C [17] of 102.
`CCN(CC)CCNc1cccc2c1C(=O)c1cccc(NCCN(CC)CC)c1C2=O` gave a T/C [1] of 92, a T/C [2] of 102 and a T/C [3] of 107. For the same molecule, the T/C [4] was 98, the T/C [5] was 100 and the Affinity constant [6] was 3.97e+06 M⁻¹. For the same molecule, the T/C [7] was 105, the “No. of untreated cells” value [8] was 75% and the “No. of untreated cells” value [9] was 64%. It also gave a Critical concentration [10] of 0.16 µg/mL, a T/C [11] of 98 and a T/C [12] of 105.
